Consider five molecules from ChEMBL document CHEMBL2417369, “Synthesis and evaluation of heteroaryl substituted diazaspirocycles as scaffolds to probe the ATP-binding site of protein kinases” (Bioorg Med Chem, 2013).

For assay [1], the target named is Vascular endothelial growth factor receptor 2 (Homo sapiens) (UniProt P35968). Nature of the assay: Inhibition of KDR (unknown origin) at 30 uM by microfluidic mobility shift assay relative to control. The procedure, abridged:
(§1)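 Single-point screen at 30 µM test compound across a 24-kinase panel in a microfluidic assay format. ATP was set near each enzyme's Km,[ATP]. […] The pan-AGC inhibitor H-89 served as an internal control on every assay plate.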

The target of assay [2] is Receptor-type tyrosine-protein kinase FLT3 (Homo sapiens) (UniProt P36888). Kind of assay: Inhibition of FLT3 (unknown origin) at 30 uM by microfluidic mobility shift assay relative to control. The procedure, abridged: as §1
For assay [3], the target named is T1, Serine/threonine-protein kinase D3 (Homo sapiens) (UniProt O94806).
T1 sequence (whole entry): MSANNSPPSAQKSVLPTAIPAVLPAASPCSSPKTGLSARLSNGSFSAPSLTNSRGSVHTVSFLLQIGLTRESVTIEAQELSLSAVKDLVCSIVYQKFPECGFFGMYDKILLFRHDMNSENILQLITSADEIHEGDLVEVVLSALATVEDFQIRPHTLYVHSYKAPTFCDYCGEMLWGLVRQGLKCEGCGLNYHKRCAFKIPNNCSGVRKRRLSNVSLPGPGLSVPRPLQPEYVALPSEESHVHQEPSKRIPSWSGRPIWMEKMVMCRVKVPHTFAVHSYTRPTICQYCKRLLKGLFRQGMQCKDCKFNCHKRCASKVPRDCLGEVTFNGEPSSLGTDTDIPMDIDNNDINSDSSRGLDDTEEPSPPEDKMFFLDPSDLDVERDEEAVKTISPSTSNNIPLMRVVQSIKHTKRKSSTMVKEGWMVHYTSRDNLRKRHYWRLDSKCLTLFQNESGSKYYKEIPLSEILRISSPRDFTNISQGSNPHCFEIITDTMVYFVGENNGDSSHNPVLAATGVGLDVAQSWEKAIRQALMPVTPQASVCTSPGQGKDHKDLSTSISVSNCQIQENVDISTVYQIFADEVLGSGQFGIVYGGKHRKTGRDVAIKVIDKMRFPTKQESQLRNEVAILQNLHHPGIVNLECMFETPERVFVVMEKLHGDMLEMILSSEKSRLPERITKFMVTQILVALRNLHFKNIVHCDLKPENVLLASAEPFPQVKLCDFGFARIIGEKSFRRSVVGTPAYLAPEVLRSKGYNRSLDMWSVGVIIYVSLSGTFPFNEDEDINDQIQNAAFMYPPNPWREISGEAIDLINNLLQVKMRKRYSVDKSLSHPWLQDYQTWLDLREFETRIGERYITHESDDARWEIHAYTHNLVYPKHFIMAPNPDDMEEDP
Nature of the assay: Inhibition of PKD3 (unknown origin) at 30 uM by microfluidic mobility shift assay relative to control. The essentials: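 Single-point screen against a 24-kinase panel in a commercial microfluidic assay format. Compounds were tested at 30 µM, with ATP at approximately the Km,[ATP] of each enzyme. H-89 was included on each assay plate as an internal control.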

Assay [4] has as its target MAP kinase-activated protein kinase 5 (Homo sapiens, UniProt Q8IW41). Kind of assay: Inhibition of PRAK (unknown origin) by microfluidic mobility shift assay.
In assay [5] the target is Ribosomal protein S6 kinase alpha-5 (Homo sapiens, UniProt O75582). Kind of assay: Inhibition of MSK1 (unknown origin) by microfluidic mobility shift assay.
In assay [6] the target is Mitogen-activated protein kinase 1 (Homo sapiens, UniProt P28482). Nature of the assay: Inhibition of ERK2 (unknown origin) by microfluidic mobility shift assay.
In assay [7] the target is Tyrosine-protein kinase Fyn (Homo sapiens, UniProt P06241). Nature of the assay: Inhibition of FYN (unknown origin) by microfluidic mobility shift assay.
The target of assay [8] is Proto-oncogene tyrosine-protein kinase Src (Homo sapiens, UniProt P12931). Kind of assay: Inhibition of SRC (unknown origin) by microfluidic mobility shift assay.
The target of assay [9] is Tyrosine-protein kinase Lyn (Homo sapiens, UniProt P07948). Nature of the assay: Inhibition of LYN (unknown origin) by microfluidic mobility shift assay.
Assay [10] addresses Serine/threonine-protein kinase D2 (Homo sapiens, UniProt Q9BZL6). Kind of assay: Inhibition of PKD2 (unknown origin) by microfluidic mobility shift assay.
Assay [11] addresses Tyrosine-protein kinase Lck (Homo sapiens, UniProt P06239). Nature of the assay: Inhibition of LCK (unknown origin) by microfluidic mobility shift assay.
Assay [12] concerns the target Mitogen-activated protein kinase 3 (Homo sapiens, UniProt P27361). Kind of assay: Inhibition of ERK1 (unknown origin) by microfluidic mobility shift assay.
The target in assay [13] is Glycogen synthase kinase-3 beta (Homo sapiens, UniProt P49841). Nature of the assay: Inhibition of GSK3beta (unknown origin) by microfluidic mobility shift assay.
The target of assay [14] is Casein kinase I isoform delta (Homo sapiens, UniProt P48730). Kind of assay: Inhibition of CK1delta (unknown origin) by microfluidic mobility shift assay.
In assay [15] the target is Hepatocyte growth factor receptor (Homo sapiens, UniProt P08581). Kind of assay: Inhibition of MET (unknown origin) by microfluidic mobility shift assay.
Assay [16] has as its target RAC-beta serine/threonine-protein kinase (Homo sapiens, UniProt P31751). Kind of assay: Inhibition of AKT2 (unknown origin) by microfluidic mobility shift assay.
Assay [17] addresses Protein kinase C zeta type (Homo sapiens, UniProt Q05513). Kind of assay: Inhibition of PKCzeta (unknown origin) by microfluidic mobility shift assay.
The target of assay [18] is Tyrosine-protein kinase ABL1 (Homo sapiens, UniProt P00519). Nature of the assay: Inhibition of ABL (unknown origin) by microfluidic mobility shift assay.
A short description of assay [19]: Inhibition of MAPK (unknown origin) by microfluidic mobility shift assay. On the set-up: species or system Homo sapiens.
Assay [20] addresses RAC-alpha serine/threonine-protein kinase (Homo sapiens, UniProt P31749). Nature of the assay: Inhibition of AKT1 (unknown origin) by microfluidic mobility shift assay.
For assay [21], the target named is Serine/threonine-protein kinase Chk2 (Homo sapiens, UniProt O96017). Kind of assay: Inhibition of CHK2 (unknown origin) by microfluidic mobility shift assay.
The target in assay [22] is Ribosomal protein S6 kinase alpha-1 (Homo sapiens, UniProt Q15418). Nature of the assay: Inhibition of RSK1 (unknown origin) by microfluidic mobility shift assay.

Receptor-type tyrosine-protein kinase FLT3 (Homo sapiens), sequence (P36888 whole entry): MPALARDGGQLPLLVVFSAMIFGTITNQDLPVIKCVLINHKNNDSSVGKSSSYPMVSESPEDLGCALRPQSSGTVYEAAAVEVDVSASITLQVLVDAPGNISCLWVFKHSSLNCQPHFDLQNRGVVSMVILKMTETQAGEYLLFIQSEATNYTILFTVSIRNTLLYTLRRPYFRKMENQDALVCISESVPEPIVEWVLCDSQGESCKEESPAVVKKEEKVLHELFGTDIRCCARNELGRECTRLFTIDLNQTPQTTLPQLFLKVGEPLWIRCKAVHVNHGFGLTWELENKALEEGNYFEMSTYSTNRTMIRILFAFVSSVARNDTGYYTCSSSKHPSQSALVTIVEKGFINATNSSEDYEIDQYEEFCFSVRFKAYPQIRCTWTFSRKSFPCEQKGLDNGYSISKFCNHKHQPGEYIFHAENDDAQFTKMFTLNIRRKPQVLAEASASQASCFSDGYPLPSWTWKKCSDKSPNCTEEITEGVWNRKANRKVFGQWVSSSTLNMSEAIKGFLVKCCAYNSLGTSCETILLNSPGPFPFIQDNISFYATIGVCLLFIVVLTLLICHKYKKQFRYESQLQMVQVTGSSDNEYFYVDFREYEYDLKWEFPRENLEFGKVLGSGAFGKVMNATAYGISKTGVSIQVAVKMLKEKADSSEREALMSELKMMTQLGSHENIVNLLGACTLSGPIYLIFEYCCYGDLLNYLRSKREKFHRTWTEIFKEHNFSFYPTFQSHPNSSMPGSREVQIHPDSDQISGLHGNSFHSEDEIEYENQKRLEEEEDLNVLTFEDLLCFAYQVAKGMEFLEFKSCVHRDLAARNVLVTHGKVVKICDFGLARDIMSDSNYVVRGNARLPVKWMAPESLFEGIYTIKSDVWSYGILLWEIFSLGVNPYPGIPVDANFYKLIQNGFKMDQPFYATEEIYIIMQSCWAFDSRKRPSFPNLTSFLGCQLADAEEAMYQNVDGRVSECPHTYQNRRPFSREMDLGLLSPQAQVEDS
Vascular endothelial growth factor receptor 2 (Homo sapiens), sequence (P35968 whole entry): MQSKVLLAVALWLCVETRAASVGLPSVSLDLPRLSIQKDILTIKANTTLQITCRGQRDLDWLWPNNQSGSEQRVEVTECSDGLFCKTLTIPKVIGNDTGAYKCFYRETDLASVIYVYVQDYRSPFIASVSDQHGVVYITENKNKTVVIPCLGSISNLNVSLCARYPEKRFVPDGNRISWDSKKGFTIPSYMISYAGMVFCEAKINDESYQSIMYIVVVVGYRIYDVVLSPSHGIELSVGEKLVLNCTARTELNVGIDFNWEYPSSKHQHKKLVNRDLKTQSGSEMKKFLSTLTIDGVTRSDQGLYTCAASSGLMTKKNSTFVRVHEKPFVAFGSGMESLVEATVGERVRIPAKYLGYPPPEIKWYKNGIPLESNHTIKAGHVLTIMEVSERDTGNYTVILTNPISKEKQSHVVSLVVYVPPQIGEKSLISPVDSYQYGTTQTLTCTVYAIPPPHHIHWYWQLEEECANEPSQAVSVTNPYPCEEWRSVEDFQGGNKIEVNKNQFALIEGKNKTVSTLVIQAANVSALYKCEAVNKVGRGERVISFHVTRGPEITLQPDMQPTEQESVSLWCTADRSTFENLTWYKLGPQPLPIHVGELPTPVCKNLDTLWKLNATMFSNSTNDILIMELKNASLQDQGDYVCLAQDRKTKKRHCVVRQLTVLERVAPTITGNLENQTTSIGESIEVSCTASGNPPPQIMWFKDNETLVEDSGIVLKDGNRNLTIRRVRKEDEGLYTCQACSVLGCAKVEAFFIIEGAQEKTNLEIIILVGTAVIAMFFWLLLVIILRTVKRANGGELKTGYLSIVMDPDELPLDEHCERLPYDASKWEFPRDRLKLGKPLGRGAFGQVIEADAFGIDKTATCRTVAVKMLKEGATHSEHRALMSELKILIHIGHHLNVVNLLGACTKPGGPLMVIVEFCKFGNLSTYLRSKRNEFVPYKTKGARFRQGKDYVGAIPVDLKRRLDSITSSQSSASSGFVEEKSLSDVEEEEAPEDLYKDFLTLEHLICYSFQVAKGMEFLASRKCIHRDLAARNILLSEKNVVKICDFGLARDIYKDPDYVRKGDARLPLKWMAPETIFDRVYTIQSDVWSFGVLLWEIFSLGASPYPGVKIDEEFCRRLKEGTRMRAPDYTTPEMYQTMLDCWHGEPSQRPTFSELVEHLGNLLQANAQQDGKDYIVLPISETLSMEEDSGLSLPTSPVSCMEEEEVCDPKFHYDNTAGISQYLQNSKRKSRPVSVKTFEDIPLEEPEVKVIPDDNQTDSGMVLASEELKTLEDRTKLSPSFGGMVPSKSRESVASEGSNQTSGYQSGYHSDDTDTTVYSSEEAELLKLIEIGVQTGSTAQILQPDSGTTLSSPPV
Tyrosine-protein kinase Fyn, sequence (P06241 whole entry): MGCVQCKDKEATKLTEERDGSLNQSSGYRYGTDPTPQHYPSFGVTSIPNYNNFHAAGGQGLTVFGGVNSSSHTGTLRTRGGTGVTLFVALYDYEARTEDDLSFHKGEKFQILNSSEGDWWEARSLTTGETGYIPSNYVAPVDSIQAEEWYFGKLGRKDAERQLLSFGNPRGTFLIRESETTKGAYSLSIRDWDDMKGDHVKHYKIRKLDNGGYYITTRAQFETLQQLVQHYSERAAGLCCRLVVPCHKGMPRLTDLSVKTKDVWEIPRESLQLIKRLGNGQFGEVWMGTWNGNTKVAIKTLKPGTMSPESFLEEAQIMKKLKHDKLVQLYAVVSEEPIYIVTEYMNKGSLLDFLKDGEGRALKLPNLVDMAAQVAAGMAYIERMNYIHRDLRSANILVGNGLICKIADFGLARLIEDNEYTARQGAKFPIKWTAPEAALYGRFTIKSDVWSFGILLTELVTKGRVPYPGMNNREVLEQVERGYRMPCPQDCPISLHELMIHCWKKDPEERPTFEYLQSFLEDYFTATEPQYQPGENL
RAC-beta serine/threonine-protein kinase, sequence (P31751 whole entry): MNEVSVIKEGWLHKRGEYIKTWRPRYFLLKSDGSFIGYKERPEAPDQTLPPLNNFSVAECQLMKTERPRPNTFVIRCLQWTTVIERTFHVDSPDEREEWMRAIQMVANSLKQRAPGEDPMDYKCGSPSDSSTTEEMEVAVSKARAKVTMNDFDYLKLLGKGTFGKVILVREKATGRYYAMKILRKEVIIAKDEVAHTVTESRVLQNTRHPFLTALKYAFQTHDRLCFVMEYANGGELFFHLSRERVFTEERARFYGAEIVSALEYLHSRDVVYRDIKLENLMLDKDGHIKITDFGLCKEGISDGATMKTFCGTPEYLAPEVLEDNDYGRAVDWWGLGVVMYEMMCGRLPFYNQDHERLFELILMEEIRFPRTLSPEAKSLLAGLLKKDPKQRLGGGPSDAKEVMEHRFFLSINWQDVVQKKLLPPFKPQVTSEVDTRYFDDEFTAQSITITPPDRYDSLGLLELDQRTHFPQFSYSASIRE
Serine/threonine-protein kinase D2, sequence (Q9BZL6 whole entry): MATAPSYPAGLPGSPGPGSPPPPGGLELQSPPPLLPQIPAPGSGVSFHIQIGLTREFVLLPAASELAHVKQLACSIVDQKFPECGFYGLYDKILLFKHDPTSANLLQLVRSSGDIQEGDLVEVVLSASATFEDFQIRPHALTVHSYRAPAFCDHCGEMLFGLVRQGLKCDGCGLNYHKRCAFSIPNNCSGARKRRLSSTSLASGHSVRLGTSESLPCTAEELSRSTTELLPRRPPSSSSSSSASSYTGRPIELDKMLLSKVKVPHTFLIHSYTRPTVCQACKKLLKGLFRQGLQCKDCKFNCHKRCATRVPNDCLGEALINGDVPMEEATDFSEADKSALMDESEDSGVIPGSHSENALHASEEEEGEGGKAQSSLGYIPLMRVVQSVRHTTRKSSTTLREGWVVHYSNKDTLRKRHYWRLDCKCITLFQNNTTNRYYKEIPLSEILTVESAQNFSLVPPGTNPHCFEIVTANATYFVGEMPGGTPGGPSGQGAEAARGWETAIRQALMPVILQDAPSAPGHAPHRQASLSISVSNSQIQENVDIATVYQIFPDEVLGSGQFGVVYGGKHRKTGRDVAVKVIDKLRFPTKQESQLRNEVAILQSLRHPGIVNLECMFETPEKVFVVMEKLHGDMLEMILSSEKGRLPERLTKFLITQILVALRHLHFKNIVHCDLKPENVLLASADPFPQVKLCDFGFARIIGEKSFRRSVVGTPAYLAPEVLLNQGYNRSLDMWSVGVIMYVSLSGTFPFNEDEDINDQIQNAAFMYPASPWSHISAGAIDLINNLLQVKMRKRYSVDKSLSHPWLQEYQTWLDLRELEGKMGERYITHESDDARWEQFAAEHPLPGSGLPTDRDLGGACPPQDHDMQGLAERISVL
RAC-alpha serine/threonine-protein kinase, sequence (P31749 whole entry): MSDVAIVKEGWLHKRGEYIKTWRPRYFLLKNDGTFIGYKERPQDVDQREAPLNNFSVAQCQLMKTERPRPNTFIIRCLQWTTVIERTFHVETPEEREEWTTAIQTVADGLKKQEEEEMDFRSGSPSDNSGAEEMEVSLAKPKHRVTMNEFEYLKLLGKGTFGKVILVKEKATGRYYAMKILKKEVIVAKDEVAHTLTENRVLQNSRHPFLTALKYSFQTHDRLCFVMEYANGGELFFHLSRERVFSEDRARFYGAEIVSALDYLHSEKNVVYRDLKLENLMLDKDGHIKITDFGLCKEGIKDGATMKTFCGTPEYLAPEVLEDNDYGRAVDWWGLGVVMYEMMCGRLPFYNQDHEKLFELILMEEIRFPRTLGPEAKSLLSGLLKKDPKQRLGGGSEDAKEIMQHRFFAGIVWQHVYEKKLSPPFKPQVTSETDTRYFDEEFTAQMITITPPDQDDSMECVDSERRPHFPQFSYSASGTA

By inhibition is commonly meant the relative decrease from the control value, in per cent. Turning to `c1ccc(C2CCNC3(CCN(c4ncnc5[nH]cnc45)CC3)C2)cc1` (racemic), the inhibition was found to be 35% in [1], 25% in [2] and 53% in [3].

By IC50 is commonly meant the concentration that inhibits the measured activity by half. On to `c1nc(N2CCC3(CCCNC3)CC2)c2nc[nH]c2n1`, for which the concentration for half-maximal inhibition (IC50) in assay [4] came to 41 µM; in assay [5] it was 0.7 µM; in assay [6], 38 µM; in assay [7], 26 µM; in assay [8] it was 18 µM; in assay [9], 14 µM. Besides, the IC50 in assay [10] was 1.3 µM; in assay [11], 20 µM; in [12], 37 µM; in [13] it was 55 µM; in assay [14], 97 µM; in assay [15], 183 µM. Also, the IC50 in assay [16] was determined as 9.5 µM; in [17], 74 µM; in [18] it was 7 µM; in assay [19] it was 19 µM; in [20], 1.6 µM.

As to `c1ccc(CC2CCC3(CCN(c4ncnc5[nH]cnc45)CC3)NC2)cc1` (racemic), the inhibition in assay [1] was 31%; in assay [2] it was 28%; in assay [3] it was 25%.

Take `c1nc(N2CCC3(CCCCN3)CC2)c2nc[nH]c2n1`: the half-maximal inhibitory concentration (IC50) in assay [4] amounted to 226 µM; in [5], 5.3 µM; in assay [6], 47 µM; in assay [7], 158 µM; in assay [21] it was 41 µM; in assay [8] it was 150 µM. For the same molecule, the 50% inhibitory concentration (IC50) in assay [9] was found to be 178 µM; in assay [10], 46 µM; in assay [11], 113 µM; in [12], 60 µM; in assay [13] it was 138 µM; in assay [14], 238 µM. Also, the IC50 in assay [22] worked out at 63 µM; in assay [16], 66 µM; in assay [18], 126 µM; in assay [19], 103 µM; in assay [20], 14 µM.

`c1ccc(CC2CCNC3(CCN(c4ncnc5[nH]cnc45)CC3)C2)cc1` (racemic): the inhibition in assay [1] is 11%; in assay [2], 10%; in [3] it was 81%.
